Measurements as given in the array DNA melting data of Ke et al. (doi:10.1101/2024.01.08.574731).

How the values were obtained:
[1] = folding enthalpy; higher = less favourable; fluorescence melt of hairpins on a sequencing array, two-state fit; conditions: sodium 0.088 M
Method in brief: (§1)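 Library hairpins on a sequenced MiSeq flow cell carried annealed Cy3 and quencher oligos, and their Cy3 fluorescence was imaged in 50 mM Na-HEPES pH 8.0 with 25 mM NaCl, in 2.5 °C steps up to 60 °C. Signals were normalised to Cy3 before quenching and to control constructs. Melting temperature and folding enthalpy were obtained from bootstrapped two-state fits, combined by inverse-variance weighting across four replicates, and the fitted temperatures were then raised by 9.35 °C to match UV melts.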

[2] = melting temperature; fluorescence melt of hairpins on a sequencing array, two-state fit, raised by 9.35 °C to match UV melts; conditions: sodium 0.088 M
Method in brief: as §1

Sequence	folding enthalpy [1] [kJ/mol]	Tm [2] [°C]
GCAAGCGAAAGCTTCTGC ((((((....)))..)))	-48.2	42.1
GTGTGTGGAAACACACAC (((((((....)))))))	-135	68.8
GTAACGGGAAACCGCTAC (((.(((....))).)))	-102	39.9
GATAACGAAAGTTAATC ((((((....))).)))	-64.3	30.7
GTCCATGGAAACATAGAC (((.(((....))).)))	-72.3	30.1
GATCCCCTCTGGGATC ((((((....))))))	-121	60.3
GGTTGCGAAAGCAAACC ((((((....))).)))	-83.5	61.8
GCCGCCGAAAGGCATGGC ((((((....)))..)))	-83.1	63
GAGTAAGCGAAAGCTCTC (((..(((....))))))	-56.2	35.7
GAATAACGAAAGTTGTTC (((.(((....))).)))	-130	45.5
GCTGAACGAAAGTTAAGC (((.(((....))).)))	-132	50.6
GCGGTGATCCGC ((((....))))	-118	54.8
GGAGGTGGAAACGTCTCC ((((..(....)..))))	-76.9	35.9
GAGCAAGGAAACTCGCTC ((((.((....)).))))	-129	40.6
GACCGGCGAAAGCCAGTC (((.(((....))).)))	-84.5	50.7
GCGAGCGGAAACGCCCAC (.(.(((....))).).)	-36.3	34.2
GAGCACGCGAAAGCGCTC (((..(((....))))))	-53.7	47.6
GATCGTGGCACGATC ((((((...))))))	-192	59.8
GATCACCGGTGTGATC ((((((....))))))	-159	54.8
GTTTAAGGAAACTTGAAC (((.(((....))).)))	-77.6	35
GATCTCCAGGGAGATC ((((((....))))))	-153	55
GGAGGGGGAAACCCTTCC (((.(((....))).)))	-108	49.2
GATCCTGGAAACAGGATC (((((((....)))))))	-186	61.7

Sequence	folding enthalpy [1] [kJ/mol]	Tm [2] [°C]
GGGCTCGAAAGAGACCC ((((((....))).)))	-87.6	66.8
GATCTAGCGAAAGCTATC (((..(((....))))))	-43.9	22.8
GGCATCGAAAGATAAGCC ((((((....)))..)))	-117	44.7
GCGATTTCGAAAGAACGC (((..(((....))))))	-101	36.9
GATCACGTTCGTGATC ((((((....))))))	-165	62.6
GATCTGACACAGATC ((((((...))))))	-149	48.1
GGCTCGGGAAACCAAGCC ((((.((....)).))))	-148	48.8
GATCACTCCGTGATC ((((((...))))))	-184	59.2
GATCGGTTGACCGATC ((((((....))))))	-142	60.3
GCCGACGAAAGTCCCGGC ((((((....)))..)))	-87.6	49.6
GTTGGCGGAAACGCCGAC ((.((((....)))).))	-105	59.4
CGCCCGGAAACGGTTGCG ((((((....)))..)))	-107	48.6
GATCCCTTGTGGGATC ((((((....))))))	-130	62.4
GCTGACGAAAGTCAAGC ((((((....))).)))	-120	56.3
GCATAACGAAAGTTTGC (((.(((....))))))	-108	46
GGGGAAGGAAACTCCCCC ((((.((....)).))))	-104	46.9
GGCGAGCGAAAGCTAGCC (((.(((....))).)))	-177	68.7
GGTGAGCGAAAGCTGACC (((.(((....))).)))	-158	55
GAGACACGAAAGTGCTC (((.(((....))))))	-69.5	44.6
GATGATGGAAACACCATC ((((.((....)).))))	-87.1	38.6
GATCCAGATGTGGATC ((((((....))))))	-148	51.1
GACTGCGGAAACGCAGCC (.(((((....))))).)	-47	52
GTGATCCCGAAAGGGCAC (((..(((....))))))	-60.2	39.9

Sequence	folding enthalpy [1] [kJ/mol]	Tm [2] [°C]
GCTACCGAAAGGTCAGC ((((((....))).)))	-89.7	48.7
GAAGAGCCGAAAGGCTTC (((..(((....))))))	-39.5	31.6
GGCTTTGGAAACAAGGCC (((.(((....))).)))	-170	51.6
GGACGAGGAAACTCGCCC ((.((((....)))).))	-97.4	51.7
GATCCCGGGGGGATC ((((((...))))))	-148	61.6
GATCAGCCTACTGATC ((((((....))))))	-147	49.9
GCATAGCGAAAGCAACGC ((.(.((....)).).))	-50.2	35.6
GATCCGCCAACGGATC ((((((....))))))	-151	57.7
GGCATCGAAAGATACGCC ((((((....)))..)))	-102	42.3
TCACTGAAAAGTGA (((((....)))))	-78.2	43.4
GTTGTCGAAAGACGGAAC ((((((....)))..)))	-43.1	31.3
GAATTGGGAAACTGATTC ((((..(....)..))))	-55.3	25.6
GAGGACGAAAGTCTACTC ((((((....)))..)))	-50.2	36.8
GAGACCGAAAGGTTCTC ((((((....))).)))	-93.3	54.2
GCACTGCGAAAGCAGCGC ((.((((....)))).))	-121	69.1
CGTGCGGAAACGCTTACG ((((((....)))..)))	-94.8	38.4
GGACCCGAAAGGGAATCC ((((((....)))..)))	-69.9	34.6
GGAGCCGAAAGGCGATCC ((((((....)))..)))	-39.7	51.6
GTACGCGAAAGCGTTTAC ((((((....)))..)))	-30.6	29.1
GCCTCGCGAAAGCCAAGC ((.(.((....)).).))	-25.7	28.4
GATCCAGTGTGGATC ((((((...))))))	-138	51.6
GATCCGGCTTCGGATC ((((((....))))))	-167	59.5
CTAGCGAAAGCTAG (((((....)))))	-79.7	63.2

Sequence	folding enthalpy [1] [kJ/mol]	Tm [2] [°C]
GTTGCACGAAAGTGTAAC (((.(((....))).)))	-124	55.5
GGAGGTGAAAACCTCC ((((((....))))))	-141	66.2
GGGGACGGAAACATCCCC (((((.(....).)))))	-137	47
GGTAAGCGAAAGCTACC (((.(((....))))))	-112	55
GGCCAGGCGAAAGCCGCC (((..(((....))))))	-58.2	58.4
GACGACGAAAGTCAGGTC ((((((....)))..)))	-83.3	44.3
GATCATGTCAATGATC ((((((....))))))	-167	56.9
GATCTAATCCTAGATC ((((((....))))))	-107	38.3
GATCTCCTTTGAGATC ((((((....))))))	-166	51.7
GATCTGCCACAGATC ((((((...))))))	-133	48.9
GCGGAGCGAAAGCCACGC (((..((....))..)))	-65.8	58.4
GATCTATGGGTAGATC ((((((....))))))	-139	45.6
CGGAGCGGAAACGCGCCG (((.(((....))).)))	-113	68.6
GTATGAGGAAACTCACAC ((.((((....)))).))	-60.5	29.4
GATCCCCGTCGGGATC ((((((....))))))	-135	62.8
GCTTCCGGAAACGAAAGC ((((.((....)).))))	-124	43
GTCTAGCGAAAGCTGAC (((.(((....))))))	-88.4	50.5
GCTTTTCCGAAAGGAAGC (((..(((....))))))	-44.8	33.7
GGACACGAAAGTGAGTCC ((((((....)))..)))	-87.9	44.8
GACAGTGGAAACACCATC ((..(((....)))..))	-43	19.9
GTGAGCGAAAGCTGTCAC ((((((....)))..)))	-59.9	40.2
GCTGCTGGAAACAGTGGC ((..(((....)))..))	-168	47.6
GATCCAGGTGTGGATC ((((((....))))))	-187	52
